Tests used:
[1] = target: Sigma non-opioid intracellular receptor 1 (Cavia porcellus, UniProt Q60492); test: Displacement of [3H](+)-pentazocine ((+)-[2S-(2R,6R,11R)]-1,2,3,4,5,6-hexahydro-6,11-dimethyl- 3-(3-methyl-2-butenyl)-2,6-methano-3-benzazocine- 8-ol) from sigma 1 receptor in Dunkin guinea pig brain membrane by radioreceptor binding assay; type: cell membranes
Outline: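 IC50 came from six to nine concentrations, in two or three experiments with duplicate samples. Compounds were tested as hydrochloride salts, or as methylammonium iodides where applicable.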

[2] = Displacement of [3H]DTG form sigma 2 receptor in Wistar Hannover rat liver membrane by radioreceptor binding assay; type: cell membranes
Outline: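 Specific binding was defined with DTG (85-96%). IC50 came from six to nine drug concentrations, in two or three experiments with duplicate samples.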

[3] = target: T1, 3-beta-hydroxysteroid-Delta(8),Delta(7)-isomerase (Cavia porcellus, UniProt Q60490); test: Displacement of [3H](+/-)-emopamil from EBP in Dunkin guinea pig liver membrane by radioreceptor binding assay; type: cell membranes
T1 sequence (Q60490 whole entry): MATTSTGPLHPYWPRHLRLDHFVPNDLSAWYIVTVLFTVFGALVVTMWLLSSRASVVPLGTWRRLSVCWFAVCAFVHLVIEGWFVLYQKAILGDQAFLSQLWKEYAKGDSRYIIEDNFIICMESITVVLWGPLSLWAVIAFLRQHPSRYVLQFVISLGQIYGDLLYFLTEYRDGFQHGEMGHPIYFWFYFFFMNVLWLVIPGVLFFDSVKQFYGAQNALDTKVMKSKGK

[4] = Selectivity ratio of Ki for sigma 2 receptor in Wistar Hannover rat liver membrane to Ki for sigma 1 receptor in Dunkin guinea pig brain; type: cell membranes
Outline: (§1)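 Ratios were calculated from Ki values. Sigma-1 Ki was measured with (+)-[3H]-pentazocine on guinea-pig brain membranes without cerebellum. […] Each IC50 came from six to nine concentrations, in two or three experiments with duplicates.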

[5] = Displacement of [3H]DTG form sigma receptor in guinea pig brain; design: species or system Cavia porcellus
[6] = Displacement of [3H]DTG form sigma 2 receptor in rat liver membrane; type: cell membranes
Outline: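 IC50 taken from six to nine drug concentrations, two or three experiments with duplicate samples, and converted to Ki. Tested as hydrochloride salts, or as methylammonium iodide salts for the quaternized analogs.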

SK-N-SH [7] = test: Antiproliferative activity against human SK-N-SH cells after 48 hrs by MTT assay; type: functional, cell-based
Outline: (§2)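 Human SK-N-SH neuroblastoma cells were grown in RPMI 1640 with 10% FBS, 2 mM glutamine, penicillin/streptomycin, 1 mM pyruvate and 1% non-essential amino acids at 37 °C under 5% CO2. Cells were plated at 10 000/well and dosed next day at 1–100 μM, with solvent (ethanol, DMSO) controls. After 48 h, 0.5 mg/mL MTT was added for 3 h at 37 °C. Formazan was dissolved in DMSO and read at 570 and 630 nm.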

[8] = Selectivity ratio of Ki for sigma 1 receptor in Dunkin guinea pig brain membrane to Ki for sigma 2 receptor in Wistar Hannover rat liver membrane; type: cell membranes; outline: as §1
SK-N-SH [9] = test: Inhibition of human SK-N-SH cell proliferation at 100 uM after 48 hrs by MTT assay; type: functional; outline: as §2
[10] = Binding affinity to sigma 2 receptor in human SK-N-SH cells; type: cell-based
[11] = target: Sigma non-opioid intracellular receptor 1 (Rattus norvegicus, UniProt Q9R0C9); test: Displacement of [3H](+/-)-pentazocine from sigma 1 receptor in rat whole brain
Sigma non-opioid intracellular receptor 1 (Rattus norvegicus, UniProt Q9R0C9), sequence (Q9R0C9 whole entry): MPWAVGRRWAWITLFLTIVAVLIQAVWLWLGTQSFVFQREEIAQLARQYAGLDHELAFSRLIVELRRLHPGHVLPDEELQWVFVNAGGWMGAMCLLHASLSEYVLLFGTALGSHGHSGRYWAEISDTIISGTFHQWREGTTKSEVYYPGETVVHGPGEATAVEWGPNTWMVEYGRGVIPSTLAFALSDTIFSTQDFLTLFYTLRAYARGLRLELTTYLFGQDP

Sigma non-opioid intracellular receptor 1 (Cavia porcellus, UniProt Q60492), sequence (Q60492 whole entry): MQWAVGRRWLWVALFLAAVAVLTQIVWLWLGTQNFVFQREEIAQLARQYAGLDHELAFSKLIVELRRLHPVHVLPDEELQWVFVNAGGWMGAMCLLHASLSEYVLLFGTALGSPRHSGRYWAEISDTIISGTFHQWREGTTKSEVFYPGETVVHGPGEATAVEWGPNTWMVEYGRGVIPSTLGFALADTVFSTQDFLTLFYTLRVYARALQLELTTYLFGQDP

SMILES	Ki [1]	Ki [2]	Ki [3]	Ratio Ki [4]	further results
CC(=O)N1CCN(C)CC1	> 5000 nM	> 10000 nM	> 1000 nM	–	–
COc1cccc2c1CCCC2CCCN1CCNCC1 (stereo unspecified)	218 nM	590 nM	35.4 nM	2.7	Ki [5]: > 877 nM
COc1cccc2c1CCCC2CCCN1CCN(C2CCCCC2)CC1 (stereo unspecified)	–	–	–	–	Ki [6]: 0.68 nM; EC50 (SK-N-SH [7]): 9970 nM
COc1cccc2c1CCCC2CCCN1CC[N+](C)(C2CCCCC2)CC1 (stereo unspecified)	338 nM	13 nM	23 nM	–	Ratio Ki [8]: 26; inhibition at 100 µM (SK-N-SH [9]): 22%
COc1cccc2c1CCCC2CCC[N+]1(C)CC[N+](C)(C2CCCCC2)CC1 (stereo unspecified)	> 5000 nM	1710 nM	150 nM	–	Ratio Ki [8]: > 3; inhibition at 100 µM (SK-N-SH [9]): 30%
COc1cccc2c1CCCC2CCCN1CCN(C(=O)C2CCCCC2)CC1 (stereo unspecified)	> 5000 nM	304 nM	550 nM	–	Ratio Ki [8]: > 16
C1CCC(CCCN2CCN(C3CCCCC3)CC2)CC1	0.25 nM	–	4.7 nM	19	EC50 (SK-N-SH [7]): 52100 nM
COc1cccc2c1CCCC2CCCN1CCC(O)(C2CCCCC2)CC1 (stereo unspecified)	5.56 nM	9.27 nM	10.4 nM	1.6	EC50 (SK-N-SH [7]): 15900 nM
C1CCC(N2CCN(C3CCCCC3)CC2)CC1	2.05 nM	11.5 nM	17 nM	5.6	inhibition at 100 µM (SK-N-SH [9]): 4%
COc1cccc2c1CCCC2NCCN1CCC(C2CCCCC2)CC1 (stereo unspecified)	0.67 nM	74.7 nM	–	111	–
COc1cccc2c1CCCC2OCCN1CCC(C2CCCCC2)CC1 (stereo unspecified)	91 nM	161 nM	–	1.8	–
CC(C(O)c1ccc(O)cc1)N1CCC(Cc2ccccc2)CC1 (racemic) [IFENPRODIL]	–	–	10.2 nM	–	–
O=C(C1CCCCC1)N1CCN(C2CCCCC2)CC1	3.59 nM	201 nM	230 nM	56	–
COc1cccc2c1CCCC2CCC(=O)N1CCN(C2CCCCC2)CC1 (stereo unspecified)	0.11 nM	179 nM	7.4 nM	1630	–
COc1cccc2c1CCCC2CCCCCN1CCC(C2CCCCC2)CC1 (stereo unspecified)	236 nM	72.3 nM	49 nM	–	Ratio Ki [8]: 3.3
COc1cccc2c1CCCC2CCCNCC(=O)NC1CCCCC1 (stereo unspecified)	3910 nM	798 nM	1230 nM	–	Ratio Ki [8]: 5
CC(C)=CCN1CC[C@]2(C)c3cc(O)ccc3C[C@H]1[C@H]2C [(+)-PENTAZOCINE]	–	–	–	–	Ki [10]: 1860 nM
COc1cccc2c1CCCC2CCC[N+]1(C)CCN(C2CCCCC2)CC1 (stereo unspecified)	63.7 nM	6.78 nM	32 nM	–	Ratio Ki [8]: 9.4; inhibition at 100 µM (SK-N-SH [9]): 26%
COc1cccc2c1CCCC2CCCN1CCCCC1 (stereo unspecified)	3.38 nM	41.2 nM	11.1 nM	12	Ki [11]: 18.2 nM
c1ccc(CCN2CCN(c3ccccn3)CC2)cc1	–	–	–	–	inhibition at 100 µM (SK-N-SH [9]): 38%
CC(=O)N1CCN(C2CCCCC2)CC1	> 5000 nM	> 5000 nM	> 1000 nM	–	–
COc1cccc2c1CCCC2CCCC1CCN(C2CCCCC2)CC1 (stereo unspecified)	1.1 nM	26.6 nM	1.46 nM	24	EC50 (SK-N-SH [7]): 1400 nM
COc1cccc2c1CCCC2CCCN1CCN(CCCC2CCCc3c(OC)cccc32)CC1 (stereo unspecified)	> 5000 nM	120 nM	470 nM	–	Ratio Ki [8]: > 42
CCN1CCN(C2CCCCC2)CC1	62.4 nM	349 nM	64.4 nM	5.6	–
COc1cccc2c1CCCC2CCCN1CCOCC1 (stereo unspecified)	9.1 nM	442 nM	–	49	–
Cc1ccccc1NC(=N)Nc1ccccc1C [DITOLYLGUANIDINE]	–	32 nM	–	–	–
C1CCC(N2CCNCC2)CC1	> 5000 nM	> 5000 nM	> 1000 nM	–	–
COc1cccc2c1CCCC2CCCN1CCC(C2CCCCC2)CC1 (stereo unspecified)	143 nM	18.8 nM	7.4 nM	–	Ratio Ki [8]: 7.6; EC50 (SK-N-SH [7]): 3640 nM
